# Shown are actives, neighbours in structure and some others; about 4% of the full set was active somewhere.
# KCNQ1 block – inhibitors of human KCNQ1 channel, primary screen, cell-based, thallium flux, high-throughput. Potassium voltage-gated channel subfamily KQT member 1 (Homo sapiens), P51787. CHO-K1 KCNQ1, FluxOR thallium flux fluorescence; active compounds read high. B-score at 10 µM. hit rate 1.3% among 310,000. AID 2642, 2010;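 active = compounds whose thallium flux B-score, printed positive for inhibition, exceeds three library SD while starting fluorescence stays within three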;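 note: channel opened by potassium depolarization with thallium stimulus after 20 min compound exposure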
# KCNK3 block – human KCNK3 channel inhibitors, primary screen, CHO cells, FluxOR thallium flux, B-score | Potassium channel subfamily K member 3 (Homo sapiens), O14649 | FluxOR fluorescence; active compounds read low | B-score at 10 µM | hit rate 0.84% among 340,000 | AID 602410, 2012;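 active = B-score under library mean minus 4 SD, starting fluorescence ratio at most library mean plus 5 SD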;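 note: more negative B-score means stronger inhibition of thallium flux through KCNK3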
# PHOSPHO1 block – PubChem AID 1565; hit rate 1.1% among 290,000; recombinant PHOSPHO1, absorbance phosphatase assay; inhibition, % at 13.3 µM; Phosphoethanolamine/phosphocholine phosphatase (Homo sapiens), Q8TCT1; in the data active = inhibition above about 60%
# hERG rescue – hERG rescue from dofetilide block, primary screen, cell-based, CHO-hERG, FluxOR thallium flux, dofetilide IC70; dofetilide IC70 present; activation (rescue from dofetilide block), less the hit threshold, % at 10 µM; hit rate 0.51% among 310,000; AID 1511, 2009;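 active = activation above the mean of controls blocked by dofetilide plus 5 SD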;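 note: thallium influx through hERG after potassium depolarization seen as dye fluorescence rise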
# KCNK9 inh – KCNK9 potassium channel inhibitors, primary screen, HEK293 cells, thallium flux; AID 488922, 2010; B-score at 10 µM; Potassium channel subfamily K member 9 (Homo sapiens), Q9NPC2; FluxOR thallium flux fluorescence; active compounds read low; hit rate 1.2% among 310,000;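 active = ratio B-score over 3 SD below the library mean, with starting fluorescence within 5 SD of its mean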;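 note: negative B-score means less thallium flux so channel inhibition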
# KCNQ1 act – potentiators or activators of KCNQ1 channel, primary screen, cell-based, thallium flux, high-throughput. CHO-K1 KCNQ1, thallium flux FluxOR fluorescence; active compounds read high. hit rate 0.35% among 310,000. B-score at 10 µM. Potassium voltage-gated channel subfamily KQT member 1 (Homo sapiens), P51787;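 active = fluorescence ratio B-score, a plate-corrected score, at least three library SD, with initial intensity B-score within 5 SD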
#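 Assay system: CHO-K1 cells stably expressing KCNQ1; Medium: assay buffer with matched DMSO; Also added: K+/Tl+ depolarizing stimulus; Dosing: single dose; Timing: dye 90 min, compound 20 min, room temperature; Measured by: kinetic FluxOR thallium fluorescence, 10-s 1-Hz baseline, 110-s post-stimulus read; Read-out: peak-minus-minimum fluorescence over initial fluorescence, negative-control normalized, B-scored.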
# Numbers without * were called inactive; i = inactive; · = no result shown.
SMILES,KCNQ1 block,KCNK3 block,PHOSPHO1 block,hERG rescue,KCNK9 inh,KCNQ1 act
O=C(NC(=S)Nc1cccc(Cl)c1N1CCCCC1)c1ccco1,i,i,15,3,i,16*
CN(C[C@H](Cc1ccccc1)N(C[C@H](Cc1ccccc1)N(CCC(C)(C)C)N=O)N=O)N=O,8*,i,26,-12,i,i
COc1cc(/C=C2\SC(c3ccc(C)cc3)=NC2=O)cc(OC)c1OC,i,i,-3,-4,i,i
C=C(C)CSc1nnc([C@@H]2CCCN2)o1,i,i,37,-11,i,i
CC(Sc1nnnn1C)C(=O)Nc1ncc(Cl)cc1Cl (stereo unspecified),·,i,·,·,·,·
Cc1oc2c(cc(NS(=O)(=O)c3ccc(F)cc3)c3ccccc32)c1C(=O)O,i,i,30,-4,i,i
COC(=O)c1cccnc1NC(=S)NC1CCCCC1,i,i,-15,0,i,18*
O=C1OCCN1CCNCc1cn(-c2ccc(F)cc2)nc1-c1ccccc1Cl,i,i,60*,-15,i,i
COc1ccc(CN2CCN(Cc3cccc4nonc34)CC2CCO)c(C)c1C (stereo unspecified),i,i,48,5.3*,i,i
Cc1cc(C)c2c(n1)SCC(=O)N2CC(=O)Nc1c(C)cccc1C,i,i,39,-3,i,i
COc1cccc(-c2cc(C(=O)Nc3ccc(N(C)C(C)=O)cc3)c3cc(Br)ccc3n2)c1,10*,i,·,-4,i,i
O=C(Nc1ccncc1)C1CCN(S(=O)(=O)c2c(Cl)cccc2Cl)CC1,i,i,·,-14,-7*,i
CCOC(=O)c1ccc(N=c2sc(C(=O)OC)cc(=O)n2-c2ccc(C(=O)OCC)cc2)cc1,6*,i,-9,-10,i,i
COc1ccccc1/C=C/C=N/n1c(-c2ccco2)n[nH]c1=S,i,i,85*,0,i,i
COc1ccc(C2CC(c3ccccc3)=NN2c2ccc(S(N)(=O)=O)cc2)cc1 (stereo unspecified),i,i,1,-10,i,i
N#Cc1c[nH]n2c(=O)c3c(nc12)CCCC3,i,·,-6,5.4*,i,i
Cc1cc2c(cc1C)CSC(c1ccccc1OC(=O)C(C)(C)C)SC2,6*,i,14,-12,i,i
CON/C=C(\C=Nc1ccc(Cl)cc1Cl)c1ncc(C(F)(F)F)cc1Cl,i,i,11,-9,i,i
O=C(Cc1cccs1)Nc1nc(-c2ccc(F)cc2F)cs1,i,i,2,-5,-7.5*,i
CCCCNc1c(-c2cccc(-c3ccc(OC)cc3)c2)nc2ccc(C)cn12,7*,i,·,-35,i,i
COCCNC(=O)C(C)OC(=O)c1cc2sccc2n1C (stereo unspecified),i,i,11,5.7*,i,i
C=CCSC1=N/C(=C\C=C\c2ccco2)C(=O)S1,i,i,70*,-12,i,i
O=C1c2ccccc2NC(c2ccc(Br)s2)N1O (stereo unspecified),i,i,·,21*,i,22*
N#CC(C#N)=Cc1cc2ccccc2nc1N1CCCCC1,i,i,0,-11,i,i
CCOC(=O)c1cnc(SCC(=O)c2ccccc2)nc1N,i,i,102*,-10,i,i
SMILES,KCNQ1 block,KCNK3 block,PHOSPHO1 block,hERG rescue,KCNK9 inh,KCNQ1 act
N#CC1=C(N)Oc2cc3ccccc3cc2C1c1cccs1 (stereo unspecified),i,i,62*,-4,i,i
Cc1cc(NC(=O)CSc2nnc(-c3ccc([N+](=O)[O-])cc3)o2)no1,i,i,68*,-6,i,i
CCOC(=O)N1CCN(C(=O)CSc2ccc(-c3ccc(OC)c(OC)c3)nn2)CC1,i,i,53,-16,i,i
CC1(C)CC[C@]2(CO)[C@@H](O)C[C@]3(C)C(=CCC4[C@@]5(C)CC[C@H](O)C(C)(C)C5CC[C@]43C)[C@@H]2C1 (stereo partly specified),i,·,·,0,i,34*
CN1C(=O)/C(=C\c2cc(N=Nc3ccccc3)ccc2O)SC1=S,7*,i,17,-7,i,i
COc1cccc(/C=C2\SC(=S)NC2=O)c1OS(=O)(=O)c1ccc(NC(C)=O)cc1,i,i,-6,-9,i,i
CCCn1c(SCC(=O)c2cc(C)c(C)cc2C)n[nH]c1=O,i,i,97*,-3,i,i
CCNC(=S)NNC(=O)Nc1ccccc1,i,i,79*,-11,i,i
Cc1ccc(C(=O)C2C(c3ccc(-c4ccccc4[N+](=O)[O-])o3)NC(=O)NC2(O)C(F)(F)F)cc1 (stereo unspecified),i,i,·,-10,-10*,i
NNc1ncnc2c1cnn2-c1ccccc1,i,i,32,-13,i,i
CCN1CCSc2ccc(C(=O)NCc3cccc(F)c3)cc21,i,i,23,-11,i,i
CCC(C)Nc1nc2c(c(=O)[nH]c(=O)n2C)n1CCC(C)C (stereo unspecified),i,i,-1,-1,i,i
CCn1c2ccccc2c2cc(NC(=O)c3cc(OC)cc(OC)c3)ccc21,i,i,10,-4,i,i
CC(Oc1cccc([N+](=O)[O-])c1)C(=O)NCCC1=CCCCC1 (stereo unspecified),·,i,·,·,·,·
COc1ccc(-c2nnn(CC(=O)N(CCCO)C(C(=O)NC3CCCC3)c3ccc(F)cc3)n2)cc1 (stereo unspecified),i,i,-1,-4,i,i
O=C(CSc1ncccc1-c1nc2ccccc2[nH]1)N1CCN(c2ccccc2F)CC1,i,i,88*,-12,i,i
COc1ccc([N+](=O)[O-])cc1Nc1c2ccccc2nc2ccccc12,8*,i,4,-8,i,i
O=C(COC(=O)c1ccco1)Nc1nc2ccccc2s1,i,i,30,7.3*,i,i
O=C(c1ccc(OC2CCN(Cc3ccccc3O)CC2)cc1)N1CCCCC1,i,i,29,-9,i,i
COc1cccc(NC(=O)c2ccco2)c1,i,i,12,-7,i,i
